Assay outcomes from PubChem.
Calb biofilm kill: mixture kills Candida albicans biofilm cells. C. albicans biofilm persisters + clotrimazole, fluorescence viability; primary screen in compound mixtures of four per well. inhibition, % at 7.6 µM. 120,000 tested, 0.02% active. AID 1242;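 active = inhibition above 30.3% in the primary screen of four-compound pools, then above 30% when the compound was retested; inconclusive = passed the primary limit but could not be retested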;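 note: compounds exposed to preformed 24 h biofilms for 48 h; 0% = untreated biofilm control and 100% = clotrimazole plus chlorhexidine kill blank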
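Probe or stimulus – Clotrimazole 50 µg/mL co-treatment · System – C. albicans biofilms · Schedule – 24 h biofilm formation, then 48 h compound exposure, 37 °C · Evaluation – percent inhibition of biofilm viability · Technique – 2-h Alamar Blue fluorescence, 535/590 nm excitation/emission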
Pf gamet viab: inhibitors of late stage P. falciparum gametocyte viability; P. falciparum stage V gametocytes, ATP luminescence, 24 h; inhibition, % at 10.9 µM; 150,000 tested, 0.065% active; AID 743093;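 active = inhibition above the mean plus 3 SD of compounds within the control limits, set per campaign, cut at about 38% in these data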;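 note: 0% = DMSO wells and 100% = medium only without gametocytes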
ROMK primary: modulates human ROMK potassium channel activity; P48048; Tet-inducible ROMK, thallium flux fluorescence; actives lie on both sides; B-score at 10 µM; 130,000 tested, 2% active; AID 1918;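 active = signal ratio slope over the read window, or its plate-corrected B-score, at least 3 SD from the plate mean, either direction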;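 note: B-score of the F/F0 ratio slope over 7 to 12 s after thallium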
Target sequence (P48048 whole entry, looked up): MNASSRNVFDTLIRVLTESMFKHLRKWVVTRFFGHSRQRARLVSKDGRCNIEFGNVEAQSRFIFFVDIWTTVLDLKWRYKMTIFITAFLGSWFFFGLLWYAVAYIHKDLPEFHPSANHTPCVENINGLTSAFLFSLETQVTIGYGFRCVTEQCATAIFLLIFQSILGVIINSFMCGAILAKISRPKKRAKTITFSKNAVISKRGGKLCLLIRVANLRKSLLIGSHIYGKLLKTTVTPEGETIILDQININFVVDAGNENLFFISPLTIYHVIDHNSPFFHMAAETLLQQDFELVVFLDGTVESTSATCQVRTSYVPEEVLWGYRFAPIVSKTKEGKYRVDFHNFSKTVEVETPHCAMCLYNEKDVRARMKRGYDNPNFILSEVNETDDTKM
ROMK hit retest: confirmation of human ROMK potassium channel modulators; shares compounds with ROMK primary; normalized thallium flux (F/F0 slope) at 10 µM; 3,000 tested, 54% active; ROMK thallium flux, fluorescence ratio; hits give low values;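 active = Flux at 10 µM at least 3 SD below or above vehicle control mean in one or both replicates; inconclusive = no clear call, values can overlap the other calls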
* marks the source's active call; other numbers are inactive results; u = inconclusive; x = no result shown. The entries come from a sample that favours hits as a whole.

SMILES | Calb biofilm kill | Pf gamet viab | ROMK primary | ROMK hit retest
CCCCCc1cc(=O)oc2c(C(CCN3CCCCC3)c3ccc(OC)cc3)c(OC)cc(OC)c12 (centres undefined) | 16.5 | 13.7 | x | x
CCCCCCC(=O)N/N=C/Cc1ccccc1 | x | 6.4 | x | x
Cc1cccn2c(=O)c3cc(C(=O)NC4CCCC4)c(=N)n(C4CCCC4)c3nc12 | x | -24.8 | -2.56* | u
CCOC(=O)CC1=NN(c2ccccc2)C(=O)/C1=C\c1ccc(OC)cc1OC | 11.2 | -13.2 | 0.244 | x
O=C(CNC(=O)c1cccs1)N/N=C/c1ccco1 | -4.4 | -13.8 | 3.44* | 0.0669*
Cc1cc(=S)nc(-c2ccccn2)[nH]1 | -2.6 | -9.3 | 1.54 | x
c1cnc2nc(-c3ccc4c(c3)OCO4)cn2c1 | 12.2 | -34.4 | -0.0848 | x
O=C(CN1N=C(c2ccccc2)CCC1=O)NCc1ccco1 | 13.3 | -14.9 | x | x
CCOC(=O)CN(C(=O)CNC(=O)c1cccs1)C(C(=O)NC1CCCCC1)c1cccs1 (centres undefined) | 15.7 | x | x | 0.0754
CCCOc1cc(N(CC)CC)ccc1/C=C(/C#N)c1nc2ccc(C)cc2[nH]1 | x | 10.3 | -4.22* | 0.039*
O=C1NC(Cc2c[nH]c3ccccc23)C(=O)N1Cc1ccc(CN2C(=O)NC(Cc3c[nH]c4ccccc34)C2=O)cc1 (centres undefined) | -3.2 | 12.4 | -3.89* | 0.0646*
CC(C)NC(=O)CSc1nc(N)c(-c2ccccc2)c(=O)[nH]1 | 8.9 | x | -0.703 | x
CCOC(=O)C(NC(C)=O)C(=O)Nc1ccc(C(C)C)cc1 (centres undefined) | 19.9 | 19.1 | -0.653 | x
Cc1nnc(SCC(=O)NNC(=O)CC#N)[nH]c1=O | -2.8 | -2.2 | x | x
O=C(Nc1nc(-c2cc(F)ccc2F)cs1)C1=NN(c2ccccc2)C(=O)CC1 | -2.7 | -28.9 | 0.263 | x
O=C1NC(=Nc2ccc3ccccc3c2)S/C1=C/c1ccco1 | 17.3 | -1.5 | 2.6* | 0.0741
Cc1ccc(-c2nc3ccccc3[nH]2)cc1NC(=O)c1sc2cc(Cl)ccc2c1Cl | 16.1 | -20.0 | x | x
Cc1nc2c(C(=O)NCc3ccc4c(c3)OCO4)cnn2c(C)c1Cc1ccc(F)cc1Cl | x | 9.0 | x | x
Cc1csc2c(N3CCN(C(=O)Nc4ccccc4)CC3)ncnc12 | 12.1 | -82.5 | -0.559 | x
C[C@@H]1CN([C@H](C)CO)C(=O)c2cc(NC(=O)Cc3cn(C)c4ccccc34)ccc2O[C@H]1CN(C)S(=O)(=O)c1ccc(F)cc1 | x | -6.8 | x | x
O=Nc1c(-c2ccccc2)cc2ccccn12 | -3.3 | -29.8 | 0.0335 | x
COc1ccc(OC)c(C2=CC(=O)C[C@H](c3ccc4c(c3)OCO4)C2)c1 | x | -0.4 | x | x
CC1CC(C)CN(CCCNC(=O)c2csc3c2CCCC3)C1 (centres undefined) | x | -2.8 | -2.96* | 0.0635*
COc1ccc(S(=O)(=O)Nc2ccc3c(c2)C(=O)N([C@H](C)CO)C[C@H](C)[C@@H](CN(C)C(=O)NC2CCCCC2)O3)cc1 | x | -5.5 | x | x
COc1cc(C(=O)Nc2ccc3c(c2)Cc2ccccc2-3)cc(OC)c1OC | 12.0 | x | 0.143 | x
SMILES | Calb biofilm kill | Pf gamet viab | ROMK primary | ROMK hit retest
Cc1ccc(OCc2nnc(SCC(=O)C(C)(C)C)n2Cc2ccco2)cc1 | x | x | -3.59* | 0.0746
COc1cccc(C(=O)C2CCCN(C(=O)c3cccc(C#CC(C)(C)O)c3)C2)c1 (centres undefined) | 5.0 | -6.0 | 1.66* | 0.0794
O=C1c2ccccc2C(=O)N1Cc1ccccn1 | 1.9 | x | 1.49 | x
CC(C)c1ccc(C(=O)N(c2ccccn2)C(C)c2ccco2)cc1 (centres undefined) | x | 3.4 | x | x
O=C(CCN1CCN(c2ccccc2)CC1)N/N=C/c1ccccc1OC(F)F | -0.1 | 11.6 | 0.689 | x
CCOC(=O)c1ccc(-n2c(O)c(/C=N/NC(=O)C3COc4ccccc4O3)c3ccccc3c2=O)cc1 (centres undefined) | 1.3 | -2.9 | x | 0.0457*
Fc1cnc(N2CCOCC2)nc1N1CCOCC1 | 9.6 | 14.2 | 0.0878 | x
C=CCNC(=O)/C(C#N)=C/c1cn(-c2ccccc2)nc1-c1cccs1 | 20.8 | 6.2 | -0.288 | x
CC(=O)CCn1cc([N+](=O)[O-])nc1C | 13.4 | 22.4 | 0.891 | x
O=C(CSc1nc2c(c(=O)n1-c1ccccc1)SCC2)NCC1CCCO1 (centres undefined) | 20.0 | -8.6 | 0.0515 | x
COc1cc(/C=C(/C(=O)c2cccs2)c2nc3ccccc3[nH]2)ccc1O | x | 4.3 | x | 0.0553*
COc1cccc(-c2csc(N3CCN(C(=O)Nc4ccc(F)cc4)CC3)n2)c1 | 16.4 | x | -2.29 | x
Cc1oc2cc(O)ccc2c(=O)c1-c1nncn1-c1ccccc1 | 17.4 | 18.9 | -4.63* | 0.049*
CN(C)CCN(CC1CCCN(Cc2ccccc2F)C1)C(=O)c1ccc(F)cc1 (centres undefined) | x | -7.0 | x | x
COc1ccc(CNC(=O)[C@H](C)NC(=O)C2CCN(S(=O)(=O)c3ccc(C)cc3)CC2)cc1 | x | 0.7 | 0.67 | 0.0751
O=c1cc(CSc2nnc(-c3cccs3)n2Cc2ccccc2)nc2sc3ccccc3n12 | x | x | x | 0.0638*
